From ChEMBL document CHEMBL1150253, “Synthesis and anti-platelet evaluation of 2-benzoylaminobenzoate analogs” (Bioorg Med Chem, 2008)

Key:
Blood [1] = assay: Inhibition of collagen-induced platelet aggregation in human blood after 3 mins by turbidimetric assay; settings: 0.05 h
Blood [2] = assay: Inhibition of U46619-induced platelet aggregation in human blood after 3 mins by turbidimetric assay; assay type: functional, tissue-based; settings: 0.05 h
Procedure, shortened: (§1)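 Washed human platelets were prepared from ACD-anticoagulated blood of healthy volunteers who had taken no drugs for two weeks. They were resuspended at 3 × 10⁸/ml in Tyrode's solution with Ca²⁺ 2 mM, glucose 11.1 mM and BSA 3.5 mg/ml. Platelets were preincubated with DMSO (0.5%) or compound at 37 °C for 3 min, stirring at 1200 rpm. Inducers were arachidonic acid, collagen, U46619 or thrombin (0.1 U/ml). Aggregation was read by light transmission. IC50 is mean ± SEM, n = 3.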

Blood [3] = assay: Inhibition of thrombin-induced platelet aggregation in human blood after 3 mins by turbidimetric assay; settings: 0.05 h
Blood [4] = assay: Inhibition of arachidonic acid-induced platelet aggregation in human blood after 3 mins by turbidimetric assay; assay type: functional, tissue-based; settings: 0.05 h
Procedure, shortened: as §1

Platelet [5] = assay: Inhibition of arachidonic acid-induced TxB2 formation in human platelet at 0.5 uM per 3 x 10^8 platelets by immunoassay; assay type: functional
Procedure, shortened: (§2)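 Washed human platelets were suspended in Tyrode's solution with Ca²⁺, glucose and BSA and preincubated with DMSO or compound at 37 °C for 3 min. Arachidonic acid was then added. After 5 min the reaction was stopped with EDTA (2 mM) plus indomethacin. Samples were centrifuged for 3 min at 13,000 rpm. Supernatant TxB2 was measured by enzyme immunoassay and expressed per 3 × 10⁸ platelets. Values are mean ± SEM, n = 3.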

Platelet [6] = assay: Inhibition of arachidonic acid-induced TxB2 formation in human platelet at 1 uM per 3 x 10^8 platelets by immunoassay; assay type: functional
Procedure, shortened: as §2

Platelet [7] = assay: Inhibition of arachidonic acid-induced TxB2 formation in human platelet at 200 uM per 3 x 10^8 platelets by immunoassay; assay type: functional
Procedure, shortened: as §2

SMILES	IC50 (Blood [1]) [µM]	IC50 (Blood [2]) [µM]	IC50 (Blood [3]) [µM]	IC50 (Blood [4]) [µM]	Activity (Platelet [5]) [ng]	Activity (Platelet [6]) [ng]	Activity (Platelet [7]) [ng]
CC(C)OC(=O)c1ccc(Cl)cc1NC(=O)c1ccccc1F	36.7	> 100	> 100	> 100			
CCCNC(=O)c1ccc(Cl)cc1NC(=O)c1ccccc1Br	3.4	> 100	> 100	1.5			
CCOC(=O)c1ccc(Cl)cc1NC(=O)c1ccccc1OC	46.4	> 100	> 100	4.9			
CC(C)OC(=O)c1ccc(Cl)cc1NC(=O)c1c(F)cccc1F	28.8	> 100	> 100	> 100			
CCCCOC(=O)c1ccc(Cl)cc1NC(=O)c1c(F)cccc1F	21.8	> 100	> 100	1.5			
CCCOC(=O)c1ccc([N+](=O)[O-])cc1NC(=O)c1ccccc1C	8		> 100	4.7			
CCCOC(=O)c1ccc(Cl)cc1NC(=O)c1ccccc1C	8.3	> 100	> 100	2.2			
CCCCOC(=O)c1ccc(Cl)cc1NC(=O)c1c(Cl)cccc1Cl	> 100	> 100	> 100	> 100			
CCCCNC(=O)c1ccc(Cl)cc1NC(=O)c1ccccc1F	2.2	> 100	> 100	3.5			
CCCOC(=O)c1ccc(F)cc1NC(=O)c1ccccc1OC	33.2		> 100	31.5			
CCOC(=O)c1ccc(Cl)cc1NC(=O)c1c(Cl)cccc1Cl	32.3	> 100	> 100	68.3			
CCCOC(=O)c1ccc([N+](=O)[O-])cc1NC(=O)c1ccccc1F	3.5		> 100	4.7			
CCCOC(=O)c1ccc(Cl)cc1NC(=O)c1ccccc1OC	> 100	> 100	> 100	23.4			
CCCCOC(=O)c1ccc(Cl)cc1NC(=O)c1ccccc1Cl	19.5	> 100	> 100	2.1			
CCOC(=O)c1ccc(Cl)cc1NC(=O)c1ccccc1C	15.9	> 100	> 100	4.9			
CCCNC(=O)c1ccc(Cl)cc1NC(=O)c1ccccc1OC	11.1	> 100	> 100	6			
CCCCOC(=O)c1ccc(Cl)cc1NC(=O)c1ccccc1F	32.1	> 100	> 100	3			
CCCOC(=O)c1ccc(Cl)cc1NC(=O)c1c(F)cccc1F		> 100	48.8	0.5	45.47	7.74	
CCOC(=O)c1ccc(Cl)cc1NC(=O)c1ccccc1Br	13.9	> 100	> 100	3.6			
CCCOC(=O)c1ccc(Cl)cc1NC(=O)c1ccccc1Cl	2.3	> 100	> 100	0.7	62.56	32.52	
CCCNC(=O)c1ccc(Cl)cc1NC(=O)c1ccccc1F	8.7	> 100	> 100	1.9			
CCCOC(=O)c1ccc(F)cc1NC(=O)c1ccccc1Br	16.7		> 100	3.3			
CCCOC(=O)c1ccc(C)cc1NC(=O)c1ccccc1Cl	7.8			1.6			
CCOC(=O)c1ccc(Cl)cc1NC(=O)c1ccccc1F	20.1	> 100	> 100	3.8			
COc1ccc2c(c1)c(CC(=O)O)c(C)n2C(=O)c1ccc(Cl)cc1 [INDOMETHACIN]	0.4	> 100	> 100	0.12	3.09		
CCCOC(=O)c1ccc([N+](=O)[O-])cc1NC(=O)c1ccccc1Br	4.9		> 100	2.5			
CCCOC(=O)c1ccc(F)cc1NC(=O)c1ccccc1C	25.1		> 100	2			

SMILES	IC50 (Blood [1]) [µM]	IC50 (Blood [2]) [µM]	IC50 (Blood [3]) [µM]	IC50 (Blood [4]) [µM]	Activity (Platelet [5]) [ng]	Activity (Platelet [6]) [ng]	Activity (Platelet [7]) [ng]
CCCOC(=O)c1ccc(F)cc1NC(=O)c1ccccc1Cl	9.3		> 100	1.6			
CCCOC(=O)c1ccc(C)cc1NC(=O)c1ccccc1OC	62.5		> 100	10.4			
CCCOC(=O)c1ccc(Cl)cc1NC(=O)c1c(Cl)cccc1Cl	29.7	> 100	> 100	38.4			
CC(=O)Oc1ccccc1C(=O)O [ASPIRIN]	153	> 100	> 100	150			26.68
CCCOC(=O)c1ccc(C)cc1NC(=O)c1ccccc1Br	27.3			3.1			
CCCOC(=O)c1ccc(C)cc1NC(=O)c1ccccc1C	20.1		> 100	5.8			
CCOC(=O)c1ccc(F)cc1NC(=O)c1ccccc1C	36.1			21.1			
CCCOC(=O)c1ccc(Cl)cc1NC(=O)c1ccccc1F	11.6	> 100	> 100	1.6			
CCOC(=O)c1ccc(F)cc1NC(=O)c1ccccc1Cl	11			4.1			
CCCCOC(=O)c1ccc(Cl)cc1NC(=O)c1ccccc1Br	50.4	> 100	> 100	7.1			
CCCCOC(=O)c1ccc(Cl)cc1NC(=O)c1ccccc1OC	> 100	> 100	> 100	> 100			
CC(C)OC(=O)c1ccc(Cl)cc1NC(=O)c1ccccc1Cl	8.51	> 100	> 100	82.2			
CCOC(=O)c1ccc(Cl)cc1NC(=O)c1ccccc1Cl	7.6	> 100	> 100	1			
CCCOC(=O)c1ccc([N+](=O)[O-])cc1NC(=O)c1ccccc1OC	> 100		> 100	> 100			
CCCCOC(=O)c1ccc(Cl)cc1NC(=O)c1ccccc1C	76.2	> 100	> 100	4.7			
CCCNC(=O)c1ccc(Cl)cc1NC(=O)c1ccccc1C	10.3	> 100	> 100	8.4			
CCCNC(=O)c1ccc(Cl)cc1NC(=O)c1ccccc1Cl	4.1	> 100	> 100	3.4			
CCOC(=O)c1ccc(Cl)cc1NC(=O)c1c(F)cccc1F		> 100	> 100	0.9			
CCCCNC(=O)c1ccc(Cl)cc1NC(=O)c1c(F)cccc1F	1	> 100	> 100	3.5			
COC(=O)c1ccc(Cl)cc1NC(=O)c1c(F)cccc1F		> 100	> 100	0.7	61.18	29.48	
CCCOC(=O)c1ccc([N+](=O)[O-])cc1NC(=O)c1ccccc1Cl	2.9		> 100	2			
CCCOC(=O)c1ccc(C)cc1NC(=O)c1ccccc1F	11.3		> 100	0.9			
CCCNC(=O)c1ccc(Cl)cc1NC(=O)c1c(F)cccc1F	1	> 100	> 100	2.9			
CCCOC(=O)c1ccc(F)cc1NC(=O)c1ccccc1F	14.5		> 100	1.6			
CCCCNC(=O)c1ccc(Cl)cc1NC(=O)c1ccccc1Cl	1.1	> 100	> 100	3.4			
CCCOC(=O)c1ccc(Cl)cc1NC(=O)c1ccccc1Br	9.5	> 100	> 100	3.5			
COC(=O)c1ccc(Cl)cc1NC(=O)c1c(Cl)cccc1Cl	3.4	> 100	> 100	12.6			
